Measured values reported in ChEMBL document CHEMBL1795253, “Synthesis and biological evaluation in U87MG glioma cells of (ethynylthiophene)sulfonamido-based hydroxamates as matrix metalloproteinase inhibitors” (Eur J Med Chem, 2011).

Tests used:
[1] = target: T1, Matrix metalloproteinase-25 (Homo sapiens, UniProt Q9NPA2); assay: Inhibition of human MMP25 by fluorometric assay
T1 sequence (Q9NPA2 whole entry): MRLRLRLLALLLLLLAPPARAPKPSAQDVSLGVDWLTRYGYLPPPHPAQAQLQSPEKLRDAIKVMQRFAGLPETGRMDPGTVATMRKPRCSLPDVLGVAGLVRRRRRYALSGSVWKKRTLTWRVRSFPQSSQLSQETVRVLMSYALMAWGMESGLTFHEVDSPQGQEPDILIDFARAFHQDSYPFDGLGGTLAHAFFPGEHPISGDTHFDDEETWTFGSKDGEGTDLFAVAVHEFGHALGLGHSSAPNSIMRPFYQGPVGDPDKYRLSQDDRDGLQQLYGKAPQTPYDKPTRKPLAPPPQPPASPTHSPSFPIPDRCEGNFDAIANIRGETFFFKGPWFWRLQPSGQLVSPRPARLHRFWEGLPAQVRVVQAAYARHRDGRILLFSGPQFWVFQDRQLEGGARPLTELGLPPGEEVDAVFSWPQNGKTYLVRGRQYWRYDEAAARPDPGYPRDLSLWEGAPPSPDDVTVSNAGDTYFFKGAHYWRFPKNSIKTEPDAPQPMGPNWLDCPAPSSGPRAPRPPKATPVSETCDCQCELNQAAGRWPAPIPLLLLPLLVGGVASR
Method in brief: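 E. coli-expressed, refolded MMP-25 catalytic domain added to MOCAcPLGLA2pr(Dnp)AR-NH2 plus varying inhibitor in HEPES pH 7.5 with 5 mM CaCl2, 0.01% Brij-35, 5% DMSO, 25 °C. Initial rates from fluorescence (ex 328/em 393 nm), read every 4 s over 10 min.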

[2] = Antiinvasive activity against human U87MG cells at 5 nM after 24 hrs by Matrigel basement membrane transwell assay; assay type: functional, U-87MG ATCC
Method in brief: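 U87MG cells (maintained in RPMI, 10% FBS, 37 °C, 5% CO2) suspended serum-free, 60,000 per upper transwell (8.0 μm filters coated with Matrigel 0.32 mg/mL), with inhibitor 5 nM, DMSO vehicle ≤1%. Lower chamber RPMI with 10% FBS. Invasion 24 h at 37 °C. Lower-surface cells fixed with p-formaldehyde, crystal violet-stained, counted in 5 fields. Inhibition versus untreated control. Duplicate, ≥3 experiments, mean ± S.E.M.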

[3] = Cytotoxicity against human U87MG cells assessed as dead cells at 5 nM after 24 hrs by trypan blue exclusion assay; assay type: functional, U-87MG ATCC
Method in brief: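 U87MG human glioblastoma cells (RPMI, 10% FBS, 2 mM L-glutamine, penicillin/streptomycin, 1% non-essential amino acids, 37 °C, 5% CO2) seeded at 30,000 cells/cm2 in serum-free medium with 5 nM compound, DMSO vehicle ≤1% final, for 24 h. Cells lightly trypsinized, pelleted 800 x g 5 min, stained with 0.4% Trypan Blue in 0.9% NaCl, counted by haemocytometer; mean ± S.E.M., ≥3 experiments in duplicate.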

Interstitial collagenase = target: T2, Interstitial collagenase (Homo sapiens, UniProt P03956); assay: Inhibition of human MMP1 by fluorometric assay
T2 sequence (P03956 whole entry): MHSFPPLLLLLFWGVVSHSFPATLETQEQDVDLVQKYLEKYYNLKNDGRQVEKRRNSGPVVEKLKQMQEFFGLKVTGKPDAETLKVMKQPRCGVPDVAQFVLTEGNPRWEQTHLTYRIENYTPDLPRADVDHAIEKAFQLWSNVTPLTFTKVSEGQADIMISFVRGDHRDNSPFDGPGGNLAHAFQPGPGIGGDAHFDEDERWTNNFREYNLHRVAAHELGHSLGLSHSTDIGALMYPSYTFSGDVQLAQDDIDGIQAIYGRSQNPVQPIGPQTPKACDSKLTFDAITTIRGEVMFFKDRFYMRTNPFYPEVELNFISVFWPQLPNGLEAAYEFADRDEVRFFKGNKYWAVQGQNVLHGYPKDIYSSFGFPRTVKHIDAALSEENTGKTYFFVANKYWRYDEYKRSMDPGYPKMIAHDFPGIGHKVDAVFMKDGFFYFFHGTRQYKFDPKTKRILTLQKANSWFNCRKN

[4] = target: Matrix metalloproteinase-14 (Homo sapiens, UniProt P50281); assay: Inhibition of human MMP14 by fluorometric assay
Method in brief: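 Pro-enzymes activated with APMA (2 mM 2 h, MMP-1; 2 mM 1 h, MMP-2/-8; 1 mM 1 h, MMP-9; all 37 °C) or trypsin then soybean trypsin inhibitor (MMP-3). MMP-14 was catalytic domain. Enzyme (MMP-1 2.0, MMP-2 0.5, MMP-3 5.0, MMP-8 1.5, MMP-9 1.3, MMP-14 1.0 nM) with inhibitor at 7 concentrations, 2 h, 25 °C, in Tris pH 7.5, 1% DMSO.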

Neutrophil collagenase = Neutrophil collagenase (Homo sapiens, UniProt P22894); assay: Inhibition of human MMP8 by fluorometric assay
[5] = target: Matrix metalloproteinase-9 (Homo sapiens, UniProt P14780); assay: Inhibition of human MMP9 by fluorometric assay
Stromelysin-1 = Stromelysin-1 (Homo sapiens, UniProt P08254); assay: Inhibition of human MMP3 by fluorometric assay
[6] = target: 72 kDa type IV collagenase (Homo sapiens, UniProt P08253); assay: Inhibition of human MMP2 by fluorometric assay
U-87MG ATCC = assay: (§1) Antiinvasive activity against human U87MG cells after 24 hrs by Matrigel basement membrane transwell assay; assay type: functional, cell-based
Method in brief: (§2)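 Transwell filters (8.0 μm pores) coated with Matrigel (0.32 mg/mL) overnight at room temperature. U87MG cells in serum-free medium (60,000/400 μL) with inhibitor (1, 5, 25, 125 nM; DMSO ≤1%) in upper chamber; RPMI + 10% FBS below. 37 °C, 24 h.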

[7] = as §1; assay type: functional, cell-based; settings: u-87mg atcc; method in brief: as §2

Sequence of Neutrophil collagenase (P22894 whole entry): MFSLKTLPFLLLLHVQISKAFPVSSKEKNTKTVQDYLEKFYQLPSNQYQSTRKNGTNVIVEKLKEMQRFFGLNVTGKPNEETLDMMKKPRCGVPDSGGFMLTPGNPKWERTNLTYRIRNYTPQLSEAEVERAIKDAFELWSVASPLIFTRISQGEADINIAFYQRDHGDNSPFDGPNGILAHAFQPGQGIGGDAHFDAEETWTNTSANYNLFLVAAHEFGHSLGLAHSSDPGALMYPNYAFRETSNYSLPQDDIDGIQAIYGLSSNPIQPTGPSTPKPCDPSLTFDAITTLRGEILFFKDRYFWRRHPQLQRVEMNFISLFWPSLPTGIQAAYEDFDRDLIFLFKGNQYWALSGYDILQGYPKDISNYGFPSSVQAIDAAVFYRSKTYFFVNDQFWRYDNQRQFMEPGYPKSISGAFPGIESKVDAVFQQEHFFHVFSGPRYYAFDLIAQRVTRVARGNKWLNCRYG
Sequence of 72 kDa type IV collagenase (P08253 whole entry): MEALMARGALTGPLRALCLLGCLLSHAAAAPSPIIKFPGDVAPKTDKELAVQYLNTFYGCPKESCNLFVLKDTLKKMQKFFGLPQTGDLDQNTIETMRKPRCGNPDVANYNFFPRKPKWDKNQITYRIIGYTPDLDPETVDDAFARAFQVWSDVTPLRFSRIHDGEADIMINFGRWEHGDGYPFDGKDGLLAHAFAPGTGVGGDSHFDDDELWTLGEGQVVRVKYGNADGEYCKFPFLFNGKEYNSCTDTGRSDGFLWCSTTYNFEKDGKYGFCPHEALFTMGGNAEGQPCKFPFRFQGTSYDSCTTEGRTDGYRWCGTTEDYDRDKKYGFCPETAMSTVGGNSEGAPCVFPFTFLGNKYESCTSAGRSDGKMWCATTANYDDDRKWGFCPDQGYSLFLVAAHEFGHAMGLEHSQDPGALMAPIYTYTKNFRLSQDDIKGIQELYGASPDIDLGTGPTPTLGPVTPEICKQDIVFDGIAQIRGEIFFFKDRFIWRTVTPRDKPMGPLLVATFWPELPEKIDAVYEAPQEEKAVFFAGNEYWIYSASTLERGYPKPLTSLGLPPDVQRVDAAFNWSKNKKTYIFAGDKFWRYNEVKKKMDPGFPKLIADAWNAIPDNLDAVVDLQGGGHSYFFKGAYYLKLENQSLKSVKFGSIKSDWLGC
Sequence of Stromelysin-1 (P08254 whole entry): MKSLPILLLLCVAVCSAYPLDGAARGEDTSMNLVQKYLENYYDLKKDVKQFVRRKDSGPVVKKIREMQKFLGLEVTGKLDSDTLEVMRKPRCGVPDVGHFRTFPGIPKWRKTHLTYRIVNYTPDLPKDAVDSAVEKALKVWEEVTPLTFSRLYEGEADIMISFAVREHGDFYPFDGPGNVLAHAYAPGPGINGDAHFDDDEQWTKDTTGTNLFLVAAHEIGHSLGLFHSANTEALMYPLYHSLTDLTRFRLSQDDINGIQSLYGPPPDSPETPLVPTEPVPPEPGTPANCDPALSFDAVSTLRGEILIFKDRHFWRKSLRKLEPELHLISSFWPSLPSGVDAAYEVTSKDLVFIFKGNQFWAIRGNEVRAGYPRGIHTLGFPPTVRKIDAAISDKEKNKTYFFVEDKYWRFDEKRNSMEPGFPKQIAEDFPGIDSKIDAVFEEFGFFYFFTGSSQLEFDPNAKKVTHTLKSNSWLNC
Sequence of Matrix metalloproteinase-9 (P14780 whole entry): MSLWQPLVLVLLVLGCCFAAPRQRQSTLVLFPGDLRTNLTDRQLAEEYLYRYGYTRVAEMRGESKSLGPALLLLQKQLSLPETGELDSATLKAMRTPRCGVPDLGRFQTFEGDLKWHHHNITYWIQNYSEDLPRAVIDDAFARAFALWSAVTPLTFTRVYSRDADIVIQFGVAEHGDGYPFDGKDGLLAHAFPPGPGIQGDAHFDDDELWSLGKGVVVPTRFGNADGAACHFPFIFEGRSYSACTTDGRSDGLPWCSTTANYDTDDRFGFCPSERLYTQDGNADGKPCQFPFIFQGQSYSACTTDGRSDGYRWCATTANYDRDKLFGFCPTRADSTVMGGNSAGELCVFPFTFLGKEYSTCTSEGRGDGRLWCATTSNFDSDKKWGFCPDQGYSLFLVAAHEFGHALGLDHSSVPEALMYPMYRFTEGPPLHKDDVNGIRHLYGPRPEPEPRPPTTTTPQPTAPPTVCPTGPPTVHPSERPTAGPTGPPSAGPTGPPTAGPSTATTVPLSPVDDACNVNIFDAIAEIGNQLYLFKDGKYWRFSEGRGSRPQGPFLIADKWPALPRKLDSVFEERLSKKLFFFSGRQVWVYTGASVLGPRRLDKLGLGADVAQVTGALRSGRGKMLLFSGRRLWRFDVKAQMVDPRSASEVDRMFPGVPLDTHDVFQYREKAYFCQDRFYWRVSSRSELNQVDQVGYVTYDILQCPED

Compound	IC50 [1] [nM]	Activity [2] [%]	Activity [3] [%]	IC50 (Interstitial collagenase) [µM]	IC50 [4] [nM]	IC50 (Neutrophil collagenase) [nM]	IC50 [5] [nM]	IC50 (Stromelysin-1) [nM]	IC50 [6] [nM]	Activity (U-87MG ATCC)	IC50 [7] [nM]
COc1ccc(S(=O)(=O)N(Cc2cccnc2)[C@@H](C(=O)NO)C(C)C)cc1.Cl [CGS-27023A]	1.5	28.3	10.8								
CCCCc1ccc(C#Cc2ccc(S(=O)(=O)N[C@H](Cc3c[nH]c4ccccc34)C(=O)NO)s2)cc1	76	48.4	6.8	2.3	1700	280	77	93			
CCCCc1ccc(C#Cc2ccc(S(=O)(=O)N3CSC[C@H]3C(=O)NO)s2)cc1	170	16	17.8	21	1600	500	21	38	2.5		
CCCCc1ccc(C#Cc2ccc(S(=O)(=O)N[C@H](Cc3ccc(C(=O)c4ccccc4)cc3)C(=O)NO)s2)cc1	340	27.5	9.38	37	6600	440	50	84	4		
CCCCc1ccc(C#Cc2ccc(S(=O)(=O)N3Cc4ccccc4C[C@@H]3C(=O)NO)s2)cc1	3.4	35.9	13.6	6.7	112	30	4.3	11	1.3		
CCCCc1ccc(C#Cc2ccc(S(=O)(=O)N[C@H](Cc3ccc(OCc4ccccc4)cc3)C(=O)NO)s2)cc1	38	42.6	12.3	4.8	2100	490	63	180	2.3	Dose-dependent effect	12
CCCCc1ccc(C#Cc2ccc(S(=O)(=O)NCC(=O)NO)s2)cc1	34	39.5	11.5	13	700	200	79	46	1.5		
CCCCc1ccc(C#Cc2ccc(S(=O)(=O)N[C@H](Cc3csc4ccccc34)C(=O)NO)s2)cc1	220	34	14.4	56	23000	1700	650	320	17		
